In ChEMBL document CHEMBL2146464, “Structure-activity relationship study of nitrosopyrimidines acting as antifungal agents” (Bioorg Med Chem, 2012) one finds MIC50 and MIC data, which are given here for 1 compound.

In brackets after ≈: the same amount, converted by molar mass.

What is called MIC50 is an inhibitory concentration at the 50% level, which refers to growth in some studies and to a panel of isolates in others. High values mean lower susceptibility, low ones higher susceptibility.

What all share (format): functional
The test system of experiment [1] is Cryptococcus neoformans. As to the kind of experiment: Antifungal activity against Cryptococcus neoformans ATCC 32264 after 48 hrs by microplate reader analysis. The following applies: ATCC 32264, 48 h. The procedure, abridged: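 Microplate growth-inhibition assay in RPMI-1640, compound at final 250–0.98 µg/mL (DMSO ≤1%). Inoculum 1–5 × 10³ CFU/mL. Sterility and DMSO growth controls included. Percent inhibition is computed from blank-corrected OD relative to the growth control, tested in duplicate.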

The subject of experiment [2] is Candida tropicalis. The experiment in a line: Antifungal activity against Candida tropicalis by microplate reader analysis.
For experiment [3], the system named is Candida albicans. As to the kind of experiment: Antifungal activity against Candida albicans ATCC 10231 after 24 hrs by microplate reader analysis. To be noted: ATCC 10231, 24 h. The procedure, abridged: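 96-well RPMI-1640 wells with compound at final 250–0.98 µg/mL (DMSO ≤1%). Inoculum 100 µL, 1–5 × 10³ CFU/mL, 200 µL final. Each well includes growth (DMSO, no compound) and sterility controls. % inhibition = 100 − (CTW−SCW)/(GCW−SCW) × 100, run in duplicate.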

For experiment [4], the system named is Trichophyton rubrum. As to the kind of experiment: Antifungal activity against Trichophyton rubrum CCC 110 by NCCLS broth microdilution method. To be noted: read-out: MIC100. In outline: (§1)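 MIC by broth microdilution per NCCLS M27-A3/M38-A2 in RPMI-1640 buffered to pH 7.0 with MOPS. Twofold dilutions from 250–0.98 µg/mL, final DMSO ≤1%. Inoculum 1–5 × 10³ CFU/mL. Incubated in a moist dark chamber, 30 °C for Aspergillus and 28–30 °C for dermatophytes. Read visually when control growth allowed. Endpoint is the lowest concentration giving total inhibition of visible growth (MIC100).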
(In general: In broth dilution the organism is exposed to a series of concentrations in liquid medium.)

For experiment [5], the system named is Candida albicans. The experiment in a line: Antifungal activity against Candida albicans ATCC 10231 after 48 hrs by NCCLS broth microdilution method. To be noted: ATCC 10231, 48 h, read-out: MIC100. In outline:
(§2)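 Yeast MIC by NCCLS M27-A3 broth microdilution in RPMI-1640 buffered to pH 7.0 with MOPS. Twofold dilutions of 250–0.98 µg/mL, final DMSO ≤1%. Inoculum 1–5 × 10³ CFU/mL. Incubated at 30 °C in a moist dark chamber. Read visually at 48 h. MIC100 is the lowest concentration with no visible growth versus drug-free control.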

Experiment [6] concerns Cryptococcus neoformans. The experiment in a line: Antifungal activity against Cryptococcus neoformans ATCC 32264 after 48 hrs by NCCLS broth microdilution method. To be noted: ATCC 32264, 48 h, read-out: MIC100. In outline:
as §2

The test system of experiment [7] is Aspergillus niger. The experiment in a line: Antifungal activity against Aspergillus niger ATCC 9029 by NCCLS broth microdilution method. To be noted: read-out: MIC100. In outline:
as §1

The test system of experiment [8] is Trichophyton mentagrophytes. The experiment in a line: Antifungal activity against Trichophyton mentagrophytes ATCC 9972 by NCCLS broth microdilution method. To be noted: read-out: MIC100. The procedure, abridged: as §1
The subject of experiment [9] is Aspergillus fumigatus. As to the kind of experiment: Antifungal activity against Aspergillus fumigatus ATCC 26934 by NCCLS broth microdilution method. The following applies: read-out: MIC100. The procedure, abridged:
as §1

In experiment [10] the test system is Candida tropicalis. The experiment in a line: Antifungal activity against Candida tropicalis after 48 hrs by NCCLS broth microdilution method. The following applies: read-out: MIC100. The procedure, abridged: as §2
The subject of experiment [11] is Nannizzia gypsea. The experiment in a line: Antifungal activity against Microsporum gypseum CCC 115 by NCCLS broth microdilution method. To be noted: read-out: MIC100. In outline: as §1
Experiment [12] deals with Aspergillus flavus. As to the kind of experiment: Antifungal activity against Aspergillus flavus ATCC 9170 by NCCLS broth microdilution method. To be noted: read-out: MIC100. The procedure, abridged:
as §1

Consider `C[C@@H]1[C@H](O)[C@@H](C)/C=C/C=C/C=C/C=C/C=C/C=C/C=C/[C@H](O[C@@H]2O[C@H](C)[C@@H](O)[C@H](N)[C@@H]2O)C[C@@H]2O[C@](O)(C[C@@H](O)C[C@@H](O)[C@H](O)CC[C@@H](O)C[C@@H](O)CC(=O)O[C@H]1C)C[C@H](O)[C@H]2C(=O)O` [AMPHOTERICIN B], for which the MIC50 in experiment [1] was found to be 0.98 µg/mL (≈ 1.06 µM); in [2] it was 0.49 µg/mL (≈ 0.53 µM); in experiment [3], 0.49 µg/mL (≈ 0.53 µM). For the same compound, the MIC in [4] was 0.06 µg/mL (≈ 0.0649 µM); in [5], 0.98 µg/mL (≈ 1.06 µM); in [6] it was 0.25 µg/mL (≈ 0.271 µM); in [7] it was 0.49 µg/mL (≈ 0.53 µM); in [8], 0.06 µg/mL (≈ 0.0649 µM); in experiment [9], 0.49 µg/mL (≈ 0.53 µM). In addition, the MIC was determined as 0.98 µg/mL (≈ 1.06 µM) in experiment [10], 0.12 µg/mL (≈ 0.13 µM) in [11] and 0.49 µg/mL (≈ 0.53 µM) in experiment [12].
